Laboratory results from ChEMBL document CHEMBL1124738, “Novel 21-aminosteroids that inhibit iron-dependent lipid peroxidation and protect against central nervous system trauma” (J Med Chem, 1990).

How the values were obtained:
Assay type in all cases: functional
[1] = organism: Rattus norvegicus; assay: Ability to inhibit iron-dependent lipid peroxidation in rat brain homogenate using MDA (malondialdehyde) formation assay at 300 uM
[2] = tested on: Mus musculus; assay: Percent increase in KCN lethality (cytotoxic hypoxia) model against male CF-1 mice at a dose 30 mg/kg administered intravenously; details: route intravenous
[3] = organism: Mus musculus; assay: Lowest effective dose in a mouse head injury model was reported
Outline: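 Unanesthetized male CF-1 mice, 16–22 g; concussive head injury by weight drop (900 g cm for 16–20 g mice, 950 g cm for 20–22 g). Vehicle or compound given blindly as iv bolus 3–5 min post-injury; vehicle 0.05 N HCl or 0.5% Tween 80. Four groups of 20 per trial (vehicle plus three doses). Grip test on suspended taut string at 1 h; group score as mean time on string.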

[4] = organism: Rattus norvegicus; assay: Ability to inhibit iron-dependent lipid peroxidation in rat brain homogenate using MDA (malondialdehyde) formation assay
Outline: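 Incubations at 37 °C contain 20% ethanol and compound up to 300 μM, and are started with 200 μM Fe2+. They are stopped after 20 min with ice-cold 12.5% TCA in 0.8 N HCl. Readout is TBAR formation, reported as IC50 or % inhibition at 300 μM.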

[5] = tested on: Mus musculus; assay: Percent increase in KCN lethality (cytotoxic hypoxia) model against male CF-1 mice at a dose 100 mg/kg administered intravenously; details: route intravenous
[6] = tested on: Mus musculus; assay: Evaluated in a potassium cyanide lethality (cytotoxic hypoxia) model against male CF-1 mice at 100 mg/kg administered intravenously; details: route intravenous
[7] = tested on: Mus musculus; assay: Evaluated in a potassium cyanide lethality (cytotoxic hypoxia) model against male CF-1 mice at a dose 30 mg/kg administered intravenously; details: route intravenous

`C[C@]12CC[C@H]3[C@@H](CCC4=CC(=O)CC[C@@]43C)[C@@H]1CC[C@@H]2C(=O)CN1CCN(c2ccccn2)CC1` showed an inhibition [1] of 9%.

With `CCN(CC)c1ccc(N2CCN(CC(=O)[C@H]3[C@H](C)CC4C5CCC6=CC(=O)C=C[C@]6(C)C5=CC[C@@]43C)CC2)nc1N(CC)CC.O=C(O)/C=C/C(=O)O` (some centres undefined) the “Increase in LD50” value [2] was 15%, the Lowest effective dose [3] was 0.003 mg/kg and the IC50 [4] was 3 µM. The “Increase in LD50” value [5] was 46%.

For `C[C@]12CC(=O)[C@H]3[C@@H](CCC4=CC(=O)CC[C@@]43C)[C@@H]1CC[C@@H]2C(=O)CN1CCN(c2ccccn2)CC1`, the inhibition [1] was 14%.

`COc1cccc(N2CCN(CC(=O)[C@@]3(O)CCC4C5CCC6=CC(=O)CC[C@]6(C)C5=CC[C@@]43C)CC2)n1` (some centres undefined) was tested, and the IC50 [4] was 101 µM.

`C[C@]12CCC(=O)C=C1CCC1C2[C@H](O)C[C@@]2(C)C1CC[C@]2(O)C(=O)CN1CCN(c2ccccn2)CC1` (some centres undefined) was tested, and the inhibition [1] was 20%.

`CC(=O)N(O)CCCCCNC(=O)CCC(=O)N(O)CCCCCNC(=O)CCC(=O)N(O)CCCCCN` [DEFEROXAMINE] showed an IC50 [4] of 112 µM.

`C[C@]12CCC(=O)C=C1CCC1C2=CC[C@@]2(C)C1CC[C@]2(O)C(=O)CN1CCN(c2ccccn2)CC1` (some centres undefined) gave a Lowest effective dose [3] of 10 mg/kg and an inhibition [1] of 23%.

Molecule `C[C@]12C=CC(=O)C=C1CCC1C2[C@H](O)C[C@@]2(C)C1CC[C@]2(O)C(=O)CN1CCN(c2ccccn2)CC1` (some centres undefined) has an inhibition [1] of 0%.

With `Cc1c(C)c2c(c(C)c1O)CC[C@@](C)(CCC[C@H](C)CCC[C@H](C)CCCC(C)C)O2` [ALPHA-TOCOPHEROL] the IC50 [4] was 30 µM.

`C[C@]12CCC(=O)C=C1CCC1C2=CC[C@@]2(C)C1CC[C@]2(O)C(=O)CN1CCN(c2cccc(N3CCCC3)n2)CC1` (some centres undefined) gave an IC50 [4] of 57 µM.

`C[C@]12CCC(=O)C=C1CCC1C2C(=O)C[C@@]2(C)C1CC[C@]2(O)C(=O)CN1CCN(c2ccccn2)CC1` (some centres undefined) showed an inhibition [1] of 3%.

`C[C@@H]1CC2C3CCC4=CC(=O)C=C[C@]4(C)C3=CC[C@]2(C)[C@H]1C(=O)CN1CCN(c2ccccn2)CC1` (some centres undefined) showed a Lowest effective dose [3] of 10 mg/kg and an inhibition [1] of 4%.

For `C[C@]12CCC(=O)C=C1CCC1C2=CC[C@@]2(C)C1CC[C@]2(O)C(=O)CN1CCN(c2cc(N3CCCC3)nc(N3CCCC3)n2)CC1.O=C(O)/C=C/C(=O)O` (some centres undefined), the “Increase in LD50” value [6] was 33%, the “Increase in LD50” value [7] was 0% and the Lowest effective dose [3] was 1 mg/kg. The inhibition [1] was 25%.

Work on `C[C@]12CCC(=O)C=C1CC[C@@H]1[C@@H]2CC[C@@]2(C)[C@H]1CC[C@]2(O)C(=O)CN1CCN(c2ccccn2)CC1` yielded an inhibition [1] of 26%.

`COc1ccccc1N1CCN(CC(=O)[C@@]2(O)CCC3C4CCC5=CC(=O)CC[C@]5(C)C4=CC[C@@]32C)CC1` (some centres undefined) was tested, and the inhibition [1] was 37%.

In the case of `C[C@H]1C[C@@H]2[C@H]([C@@H](O)C[C@@]3(C)[C@H]2CC[C@]3(O)C(=O)COC(=O)CCC(=O)[O-])[C@@]2(C)C=CC(=O)C=C12.[Na+]` [METHYLPREDNISOLONE SODIUM SUCCINATE], the “Increase in LD50” value [2] is reported as 0%, the Lowest effective dose [3] is reported as 15 mg/kg and the inhibition [1] is reported as 0%. The “Increase in LD50” value [5] was 20%.

`C[C@H]1CC2C([C@@H](O)C[C@@]3(C)C2CC[C@]3(O)C(=O)CN2CCN(c3ccccn3)CC2)[C@@]2(C)C=CC(=O)C=C12` (some centres undefined) was tested, and the inhibition [1] was 0%.

`C[C@]12CCC(=O)C=C1CCC1C2=CC[C@@]2(C)C1CC[C@]2(O)C(=O)CN1CCN(Cc2ncccc2O)CC1` (some centres undefined) gave an inhibition [1] of 5%.

In the case of `CCNc1cccnc1N1CCN(CC(=O)[C@H]2[C@H](C)CC3C4CCC5=CC(=O)C=C[C@]5(C)C4=CC[C@@]32C)CC1.O=C(O)/C=C/C(=O)O` (some centres undefined), the Lowest effective dose [3] is reported as 0.03 mg/kg and the IC50 [4] is reported as 15 µM.

For `C[C@@H]1C[C@H]2[C@@H]3CCC4CC(=O)CC[C@]4(C)C3=CC[C@]2(C)[C@@]1(O)C(=O)CN1CCN(c2ccccn2)CC1` (some centres undefined), the inhibition [1] was 31%.

Molecule `C[C@]12CCC(=O)C=C1CCC1C2=CC[C@@]2(C)C1CC[C@]2(O)C(=O)CN1CCNCC1` (some centres undefined) has an inhibition [1] of 15%.

In the case of `C[C@@H]1C[C@H]2[C@@H]3CCC4=CC(=O)C=C[C@]4(C)C3=CC[C@]2(C)[C@H]1C(=O)CN1CCN(c2cc(N3CCCC3)nc(N3CCCC3)n2)CC1` [TIRILAZAD], the “Increase in LD50” value [2] is reported as 14%, the Lowest effective dose [3] is reported as 0.003 mg/kg and the IC50 [4] is reported as 18 µM. For the same molecule, the “Increase in LD50” value [5] was 20%.

In the case of `C[C@]12CCC(=O)C=C1CCC1C2=CC[C@@]2(C)C1CC[C@]2(O)C(=O)CN1CCN(CCO)CC1` (some centres undefined), the inhibition [1] is reported as 0%.

`C[C@]12CCC(O)CC1CC[C@@H]1[C@@H]2C(=O)C[C@@]2(C)[C@H]1CC[C@]2(O)C(=O)CN1CCN(c2ccccn2)CC1` (some centres undefined) gave an inhibition [1] of 3%.
